Data taken from the EternaBench riboswitch data.

Experiments:
[1] = tested on: MS2 coat protein; experiment: apparent Kd, MS2 coat protein; higher = weaker binding; RNA-MaP array; theophylline 2 mM where present
How it was run: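 Binding was read on Illumina sequencing-chip clusters where stalled E. coli RNA polymerase had transcribed each design. A titration of SNAP-549-labelled MS2 coat protein began at 0.7 or 1.5 nM and doubled to 3 µM, once without ligand and once with constant ligand, in 100 mM Tris-HCl pH 7.5, 80 mM KCl, 4 mM MgCl2, BSA, DTT, yeast tRNA and Tween-20. The apparent Kd is the median of filtered per-cluster binding-curve fits, based on green signal normalised to red-channel RNA signal and control-cluster median Fmax.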

[2] = tested on: MS2 coat protein; experiment: apparent Kd, MS2 coat protein; higher = weaker binding; RNA-MaP array
How it was run: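 Apparent Kd values come from the median of binding-curve fits to single clusters. To obtain them, designed RNAs transcribed on an Illumina sequencing chip from sequenced DNA templates were incubated at room temperature with fluorescently labeled MS2 coat protein at 1.5 nM to 3 μM, with or without input ligand, for 0.8–1.5 h at the lowest and 10–20 min at the highest concentrations. Designs measured on fewer than 10 clusters were excluded.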

[3] = designed as: OFF switch for theophylline, no ligand
[4] = ligand present: theophylline, designed as: OFF switch for theophylline
[5] = designed as: ON switch for theophylline, no ligand
[6] = ligand present: theophylline, designed as: ON switch for theophylline
[7] = designed as: OFF switch for flavin mononucleotide, no ligand
[8] = ligand present: flavin mononucleotide, designed as: OFF switch for flavin mononucleotide

Row | Sequence | apparent Kd [1, 3] [nM] | apparent Kd [1, 4] [nM] | apparent Kd [1, 5] [nM] | apparent Kd [1, 6] [nM] | also measured
1 | AUACCUAUUGAGUCGUGUUUCUAUUCAGAUACCAGACUUUUCGUUGUCCCUUGGCAGCUGUUUUACAUGAGGAUCACCCAUGUUG | 15 | 17.5 | – | – | –
2 | GGGAAUGAACGUGAUACCAGAGAUCCGGUCUCCGUCAAUAUACAUGAGGAUCACCCAUGUCUCCCUUGGCAGCACCGUCAUCGGG | 14.8 | 23.4 | – | – | –
3 | AUCUCAUAGAGUGAUACCAGACUACAUGAGGAUCACCCAUGUUACAUUUAAAUAUCAUUUGUCCCUUGGCAGCACAUGAAGUACA | 28 | 18 | – | – | –
4 | GGAAGCAGGACUGAUACCAGUCCAGCGAAUCAUACGACGCAACAUGAGGAUCACCCAUGUGACCCUUGGCAGCAGACUGCUACCG | – | – | 31.5 | 13.7 | –
5 | UUAGAUAUGACAGAUACCAGCGUGUUGUAGAACAUGAGGAUCACCCAUGUAGUGAUCGAGCGCCCUUGGCAGCUGGUGUGUUUGG | – | – | 149 | 440 | –
6 | GUAUGGAAACAUACUAGGGUAUCAUGAGAUACCAGUACAGAAAUGUACCCUUGGCAGCUCUAGCAUACAUGAGGAUCACCCAUGU | 14 | 22.9 | – | – | –
7 | ACGACGCAUAGUGAUACCAGCACAACAUGAGGAUCACCCAUGUCACAUAUGUUGUAAUAAUGCCCUUGGCAGCACUAUGCGUCAG | – | – | 52 | 87.3 | –
8 | GAUGAUAUUGCAGAUACCAGACACAUGAGGAUCACCCAUGUCGCUGAGAUGCUGGAUCGUGUCCCUUGGCAGCUGCGAUAUCAUC | 55.1 | 402 | – | – | –
9 | ACAUGAGGAUCACCCAUGUUCCUCGCCGAUACCAGUGAAGAAUUACGCCCUUGGCAGCGGAAAGAGUAUUUUGGAGAUGAGGUAC | 69.8 | 83.5 | – | – | –
10 | AAUAAGUAUCUGCUAGGUGAUCCAGCAGAUACCAGCUAGGAAACUAGCCCUUGGCAGCUGCAACAUGAGGAUCACCCAUGUAAUA | 444 | 228 | – | – | –
11 | ACGUCACGUUUACUCGUGGUUUCGAUCGAUACCAGUAGCGAGAGUUACCCUUGGCAGCGACAUGAGGAUCACCCAUGUACGAAGA | 13.5 | 18.4 | – | – | –
12 | UUAAAUGUGACGGAUACCAGCGUGUUGUAGAACAUGAGGAUCACCCAUGUAGUGAUCGAGCGCCCUUGGCAGCUGGUAUGUUUGA | – | – | 180 | 532 | –
13 | GGUGAUCCGUAUCACCGGAUCAUCGGUGAUACCAGCAUCGAAAGAUGCCCUUGGCAGCACCAACAUGAGGAUCACCCAUGUAAUA | – | – | 120 | 25.9 | –
14 | UGUUUGGUGCGCGAGUGUUGGAUAAUUGAUACCAGUGUAGAUGUACGCCCUUGGCAGCGAAUCCGAACAUGAGGAUCACCCAUGU | – | – | 32.5 | 87.2 | –
15 | UAUAUAGUGAUGGAUACCAGCAGAGAAAACGUUUAUCCUAACAUGAGGAUCACCCAUGUAUGCCCUUGGCAGCUGUUGUUAUAUA | 20.1 | 28 | – | – | –
16 | AUGUCGUUGAAUAUAGCGGCUUGGAGUGAUACCAGCAUGAUCCAAUGCCCUUGGCAGCAUAACAUGAGGAUCACCCAUGUUCCAG | – | – | 57.6 | 74.6 | –
17 | UAAAUAUUACUGGGUAAGGUAUAAAUAGAUACCAGCCAGAUAACUGGCCCUUGGCAGCUAAACAUGAGGAUCACCCAUGUAUAAU | – | – | 37 | 116 | –
18 | AUAUGAUCAUAUGAUACCAGAAAUGGUAUUCCUUUGUUUCUUACAUGAGGAUCACCCAUGUUCCCUUGGCAGCAUAUGAUCAUAU | 187 | 251 | – | – | –
19 | UAUUUGGUGCGCGAGUGUUGGAUAAUUGAUACCAGUGAAGAAGAGCGCCCUUGGCAGCGAAUCCUAACAUGAGGAUCACCCAUGU | – | – | 39.2 | 48.7 | –
20 | AACCGAGGCUAUCCUCUACGACUAUGUGAUACCAGAAUAAUUUUAUUCCCUUGGCAGCAUGACAUGAGGAUCACCCAUGUCUCUU | – | – | 39.2 | 58.2 | –
21 | GAGACAUGAGGAUCACCCAUGUUAGAUGAUACCAGUUAGAGAAGGAGCCCUUGGCAGCGUAAAUCUAGAGCCUAUGACGACAUGU | – | – | 13.4 | 14.2 | –
22 | AUCGUACCUGAUGAUACCAGCAAUUGCUCGUAACAUGAGGAUCACCCAUGUGACCAGUGAUGCCCUUGGCAGCAUGAUCGGUGCA | – | – | 53.8 | 12.4 | –

Row | Sequence | apparent Kd [1, 3] [nM] | apparent Kd [1, 4] [nM] | apparent Kd [1, 5] [nM] | apparent Kd [1, 6] [nM] | also measured
23 | UCUCGGUCUUUCUUUCUCCGAGAAUAUGAUACCAGUUAGUUUUAUGGCCCUUGGCAGCAUAGAACAUGAGGAUCACCCAUGUGUU | – | – | 94.2 | 108 | –
24 | AGUGUUAUAACUGAUACCAGACUCUCAUGUUUACAUGAGGAUCACCCAUGUUAUUUCUUUGUCCCUUGGCAGCAGAAUUUACACA | – | – | 317 | 49.3 | –
25 | AACAUGAGGAUCACCCAUGUAUUGGGUGAUACCAGCCUGAAUAAUGGCCCUUGGCAGCACCGCGCUAACUUUAUGUCUGCGAAAC | – | – | 127 | 138 | –
26 | CAGCCUGAUUGGUAAAUCCCUCAUCGUGAUACCAGUCGAGUGAUCGACCCUUGGCAGCACAUGAGGAUCACCCAUGUGCGCGUAA | 26.7 | 29.8 | – | – | –
27 | ACAAGUCCUCAUGAUACCAGCGAUGAGACAAAGUCUCAACAUGAGGAUCACCCAUGUACUCGCCCUUGGCAGCAUACGGUUUUUG | – | – | 415 | 43.6 | –
28 | GGAUAGAUAGGAGAUACCAGAUACAUCAACAUGAGGAUCACCCAUGUGUCUGCACUAAGUGUCCCUUGGCAGCUCGGAGAUCUGA | – | – | 32.3 | 20.5 | –
29 | ACAUGAGGAUCACCCAUGUUCCUCAUUGAUACCAGUGAAUUUAGACGCCCUUGGCAGCGAGUUUUUUUAUAAGAUGUUUUUUUUU | 545 | 1110 | – | – | –
30 | AAGCUGCCAAGAACAUGGGUGAAAUGUGAUACCAGCUAGGAAACUAGCCCUUGGCAGCACAUGAGGAUCACCCAUGUAAUAAUAA | 352 | 93.7 | – | – | –
31 | CCAUAUGUAACUGAUACCAGUGUACUGACAUGAGGAUCACCCAUGUUGGGUUUUGUUGUACACCCUUGGCAGCAGAAUCAUAUGG | 62.4 | 80.4 | – | – | –
32 | AUAACAUGAGGAUCACCCAUGUAAGCAGAUACCAGCUAGGAAACUAGCCCUUGGCAGCUGCAAUCCUCAUGUAUUGCAGCUGCAA | 15.7 | 36.2 | – | – | –
33 | UCUUUCUUUGUAGAUACCAGCGUGUUAUCUUUCUUUUGACAUGAGGAUCACCCAUGUAUAUGCCCUUGGCAGCUACAUAUUCUUU | – | – | 18.5 | 14.2 | –
34 | UAUAUAUAGAUGGAUACCAGCAGAGAAAACGUUUAUCCUAACAUGAGGAUCACCCAUGUAUGCCCUUGGCAGCUGUUUAUAUAUA | 24.4 | 31.6 | – | – | –
35 | ACGAUAGGACAUGAGGAUCACCCAUGUGAUACCAGCCUGGAAACAGGCCCUUGGCAGCACAAAUACUCCAGAAACCUAUCGAAAA | 258 | 417 | – | – | –
36 | AGCAUACAUUCUGAUACCAGAGACAUGAGGAUCACCCAUGUCCGAUCGUCCUGCCUCAGACUCCCUUGGCAGCAGGAUGUGUGCU | 13.9 | 33.4 | – | – | –
37 | ACAUGAAGAUUAAUCGUGGGCAUACUCGAUACCAGUAUUUUAACCUACCCUUGGCAGCGACAUGAGGAUCACCCAUGUGAGAUGA | 21.6 | 28.9 | – | – | –
38 | ACUUGGUGGUGAUCCCUGCCAAGAGGUGAUACCAGCAUCGAAAGAUGCCCUUGGCAGCACCAACAUGAGGAUCACCCAUGUAAUA | – | – | 156 | 157 | –
39 | CUCGAGUUAUGAGAUACCAGACUAUAGUUUACAUGAGGAUCACCCAUGUUAUGGGUGGUGGUCCCUUGGCAGCUCAUAUGUUUAA | 60.1 | 284 | – | – | –
40 | CUCCGAGGCUAUACUAUCCGCCUCAGUGAUACCAGAAUACCUAUAUUCCCUUGGCAGCAUCACAUGAGGAUCACCCAUGUGCCAU | – | – | 12.5 | 15.2 | –
41 | AAUAAGCAGCUGCCUUCCUCAUGAGCAGAUACCAGCUAGGAAACUAGCCCUUGGCAGCUGCAACAUGAGGAUCACCCAUGUAAUA | 65.8 | 73 | – | – | –
42 | AUGAGAUGAGGAUAUACUGGGUCCGCAUUAGAAACUUAUCAACAUGAGGAUCACCCAUGUAGAAGGCAUGUGAG | – | – | – | – | apparent Kd [2, 7]: 25.4 nM; apparent Kd [2, 8]: 83.2 nM
43 | GCAUUAACAAAGGAUAUGCAUUUCGUCAAUGUAGCAGAAGGUUGUACAUGAGGAUCACCCAUGUGUGAUCGAAC | – | – | – | – | apparent Kd [2, 7]: 26 nM; apparent Kd [2, 8]: 56.6 nM
44 | GGACGCCAUAUAGAGGAUAUUAAUGUCGACACAUGAGGAUCACCCAUGUCCCACUCGGGCGAACAUAAGAAGGCUAAUCAGACGUA | – | – | – | – | apparent Kd ([2]; designed as: ON switch for flavin mononucleotide, no ligand): 14.5 nM; apparent Kd ([2]; ligand present: flavin mononucleotide, designed as: ON switch for flavin mononucleotide): 10.5 nM
